Active and inactive are the calls of the source. The calls are words filed in the database; no cut-off is given here.
How the values were obtained:
[1] = tested on: T-24; experiment: Induction of apoptosis in human T24 cells assessed as late apoptotic cells at 20 uM after 24 hrs by annexin-V-FITC/propidium iodide staining-based flow cytometry (reference value: 2.08%); assay type: functional
[2] = tested on: T-24; experiment: Induction of apoptosis in human T24 cells assessed as necrotic cells at 20 uM after 24 hrs by annexin-V-FITC/propidium iodide staining-based flow cytometry (reference value: 1.66%); assay type: functional
[3] = Induction of apoptosis in human T24 cells assessed as caspase-9 upregulation after 24 hrs by qRT-PCR analysis; assay type: functional, cell-based; settings: T-24
Method in brief: (§1)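 T24 cells treated at […] for 24 h before RNA extraction. SYBR Green qRT-PCR with 500 nM primers: 2 min at 50 C, 10 min at 95 C, then 40 cycles of 15 s at 95 C and 1 min at 60 C. Expression by the ΔCt method against actin, normalized to untreated cells; run in triplicate.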

[4] = Induction of apoptosis in human T24 cells assessed as cytC upregulation after 24 hrs by qRT-PCR analysis; assay type: functional, cell-based; settings: T-24; method in brief: as §1
[5] = Induction of apoptosis in human T24 cells assessed as AIF upregulation after 24 hrs by qRT-PCR analysis; assay type: functional, cell-based; settings: T-24; method in brief: as §1
[6] = Induction of apoptosis in human T24 cells assessed as caspase-8 upregulation at IC50 after 24 hrs by qRT-PCR analysis relative to control; assay type: functional, cell-based; settings: T-24
[7] = Induction of apoptosis in human T24 cells assessed as AIF upregulation at IC50 after 24 hrs by qRT-PCR analysis relative to control; assay type: functional, cell-based; settings: T-24
[8] = tested on: T-24; experiment: Induction of apoptosis in human T24 cells assessed as increase in Bax protein expression after 6 to 24 hrs by Western blotting analysis; assay type: functional, cell-based
[9] = tested on: T-24; experiment: Induction of apoptosis in human T24 cells assessed as increase in caspase-3 protein expression at 20 uM after 6 to 24 hrs by Western blotting analysis; assay type: functional, cell-based
[10] = Cell cycle arrest in human T24 cells assessed as accumulation at G1 phase at 5 uM after 48 hrs by Rnase A/propidium iodide staining-based flow cytometry (reference value: 34.43%); assay type: functional; settings: T-24
Method in brief: (§2)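 T24 cells exposed to […] for 48 h, washed with ice-cold PBS, then fixed and permeabilized overnight in ice-cold 70% ethanol. RNase A (100 mg/mL) treatment at 37 C for 30 min, then PI staining (1 mg/mL) in the dark at 4 C for 30 min. Flow cytometry gave the percentage of cells in G1, S and G2 phase.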

[11] = Cell cycle arrest in human T24 cells assessed as accumulation at G2 phase at 5 uM after 48 hrs by Rnase A/propidium iodide staining-based flow cytometry (reference value: 3.58%); assay type: functional; settings: T-24; method in brief: as §2
[12] = Cell cycle arrest in human T24 cells assessed as accumulation at G1 phase at 20 uM after 48 hrs by Rnase A/propidium iodide staining-based flow cytometry (reference value: 34.43%); assay type: functional; settings: T-24
[13] = Cell cycle arrest in human T24 cells assessed as accumulation at G2 phase at 20 uM after 48 hrs by Rnase A/propidium iodide staining-based flow cytometry (reference value: 3.58%); assay type: functional; settings: T-24; method in brief: as §2
[14] = Cell cycle arrest in human T24 cells assessed as accumulation at S phase at 20 uM after 48 hrs by Rnase A/propidium iodide staining-based flow cytometry (reference value: 62%); assay type: functional; settings: T-24; method in brief: as §2
[15] = Cell cycle arrest in human T24 cells assessed as reduction in CDK2 level after 24 hrs by Western blotting analysis; assay type: functional, cell-based; settings: T-24
Method in brief: (§3)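 T24 cells treated at […] for 24 h and lysed in ice-cold RIPA buffer with protease inhibitors and NaF. Protein measured by Bradford; 30 micrograms per lane run on 12% SDS-PAGE and transferred to PVDF. Blocked 2 h at room temperature, primary antibody overnight at 4 C, HRP secondary (1:2000) 1 h, chemiluminescence detection.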

[16] = Cell cycle arrest in human T24 cells assessed as reduction in CDK4 level after 24 hrs by Western blotting analysis; assay type: functional, cell-based; settings: T-24; method in brief: as §3
[17] = Cell cycle arrest in human T24 cells assessed as increase in p16 level after 24 hrs by Western blotting analysis; assay type: functional, cell-based; settings: T-24; method in brief: as §3
[18] = Cell cycle arrest in human T24 cells assessed as increase in p21 level after 24 hrs by Western blotting analysis; assay type: functional, cell-based; settings: T-24; method in brief: as §3
[19] = Cytotoxicity against human T24 cells after 2 days by MTT assay; assay type: functional, cell-based; settings: T-24, 48 h
Method in brief: (§4)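 Cells grown in medium with 10% heat-inactivated FBS at 37 C under 5% CO2. Compounds dissolved in medium with 1% DMSO; controls received 1% DMSO. After 2 days, MTT (10 mg/mL) added for 4 h, formazan dissolved in DMSO and absorbance read at 570/630 nm. Survival taken relative to negative control; IC50 by Bliss method (n = 5), at least three independent experiments.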

[20] = Cytotoxicity against human SPCA2 cells after 2 days by MTT assay; assay type: functional, cell-based; settings: SPCA2, 48 h; method in brief: as §4
[21] = Cytotoxicity against human SKOV3 cells after 2 days by MTT assay; assay type: functional, cell-based; settings: SK-OV-3, 48 h; method in brief: as §4
[22] = tested on: T-24; experiment: Induction of apoptosis in human T24 cells assessed as necrotic cells at 5 to 20 uM after 24 hrs by AO/EB staining-based fluorescence microscopic analysis; assay type: functional, cell-based
Method in brief: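 T24 cells seeded at 5 × 10^4 cells/mL on cover slips. Medium was replaced with fresh medium containing 10% FBS and compound at 5, 10 or 20 µM for 24 h. Cover slips were inverted onto AO/EB stain and viewed by fluorescence microscopy. Live cells score uniform green, early apoptotic green-yellow, late apoptotic orange, and necrotic orange without condensed chromatin. Untreated cells served as control.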

[23] = tested on: T-24; experiment: Induction of apoptosis in human T24 cells assessed as fragmented nuclei after 24 hrs by Hoechst 33258 staining-based fluorescence microscopic analysis relative to control; assay type: functional, cell-based
Method in brief: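 T24 cells on cover slips treated at […] for 24 h; untreated cells as control. Fixed in 4% paraformaldehyde for 10 min, PBS washes, Hoechst 33258 for 5 min. Nuclei imaged by fluorescence microscopy, excitation 350 nm, emission 460 nm.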

[24] = tested on: T-24; experiment: Induction of apoptosis in human T24 cells assessed as early apoptotic cells at 5 uM after 24 hrs by annexin-V-FITC/propidium iodide staining-based flow cytometry (reference value: 2.74%); assay type: functional
[25] = tested on: T-24; experiment: Induction of apoptosis in human T24 cells assessed as necrotic cells at 5 uM after 24 hrs by annexin-V-FITC/propidium iodide staining-based flow cytometry (reference value: 1.66%); assay type: functional
[26] = tested on: T-24; experiment: Induction of apoptosis in human T24 cells assessed as early apoptotic cells at 10 uM after 24 hrs by annexin-V-FITC/propidium iodide staining-based flow cytometry (reference value: 2.74%); assay type: functional
[27] = tested on: T-24; experiment: Induction of apoptosis in human T24 cells assessed as late apoptotic cells at 10 uM after 24 hrs by annexin-V-FITC/propidium iodide staining-based flow cytometry (reference value: 2.08%); assay type: functional
[28] = tested on: T-24; experiment: Induction of apoptosis in human T24 cells assessed as necrotic cells at 10 uM after 24 hrs by annexin-V-FITC/propidium iodide staining-based flow cytometry (reference value: 1.66%); assay type: functional
[29] = tested on: T-24; experiment: Induction of apoptosis in human T24 cells assessed as early apoptotic cells at 20 uM after 24 hrs by annexin-V-FITC/propidium iodide staining-based flow cytometry (reference value: 2.74%); assay type: functional

Q: For `COc1ccc2c(c1)/C(=N\O)C(c1c[nH]c3ccc(OC)cc13)=N2`, which Activity [1] is on record?
A: Its Activity is 7.13%.

Q: And the Activity [2]?
A: Its Activity is 2.07%.

Q: And the Activity [3]?
A: The Activity was “Dose-dependent effect”.

Q: And the Activity [4]?
A: The Activity was “Dose-dependent effect”.

Q: What about the Activity [5] of the same compound?
A: The Activity was “Dose-dependent effect”.

Q: What about the fold change (FC) [6] of the same compound?
A: The fold change (FC) was 8.03.

Q: What about the fold change (FC) [7] of the same compound?
A: The fold change (FC) was 4.47.

Q: And the Activity [8]?
A: Its Activity is “Dose-dependent effect”.

Q: And the Activity [9]?
A: Its Activity is “Active”.

Q: What about the Activity [10] of the same compound?
A: The Activity was 45%.

Q: And the Activity [11]?
A: Its Activity is 3.11%.

Q: And the Activity [12]?
A: The Activity was 66.9%.

Q: And the Activity [13]?
A: The Activity was 4.67%.

Q: And the Activity [14]?
A: Its Activity is 28.4%.

Q: What about the Activity [15] of the same compound?
A: The Activity was “Dose-dependent effect”.

Q: And the Activity [16]?
A: The Activity was “Dose-dependent effect”.

Q: And the Activity [17]?
A: Its Activity is “Dose-dependent effect”.

Q: What about the Activity [18] of the same compound?
A: Its Activity is “Dose-dependent effect”.

Q: What about the IC50 [19] of the same compound?
A: The IC50 was 4.31 µM.

Q: What about the IC50 [20] of the same compound?
A: Its IC50 is 7.73 µM.

Q: What about the IC50 [21] of the same compound?
A: Its IC50 is 12.5 µM.

Q: And the Activity [22]?
A: The Activity was “inactive”.

Q: What about the Activity [23] of the same compound?
A: The Activity was “Dose-dependent effect”.

Q: What about the Activity [24] of the same compound?
A: Its Activity is 6.89%.

Q: And the Activity [25]?
A: The Activity was 1.18%.

Q: And the Activity [26]?
A: Its Activity is 11.9%.

Q: What about the Activity [27] of the same compound?
A: Its Activity is 7.06%.

Q: And the Activity [28]?
A: Its Activity is 1.22%.

Q: What about the Activity [29] of the same compound?
A: Its Activity is 32.7%.

Reference: ChEMBL document CHEMBL3414514, “Synthesis and pharmacological evaluation of novel bisindole derivatives bearing oximes moiety: identification of novel proapoptotic agents” (Eur J Med Chem, 2015)
